ChEMBL document CHEMBL1909525, “Synthesis and anticonvulsant activity of novel 2,6-diketopiperazine derivatives. Part 1: perhydropyrrole[1,2-a]pyrazines” (Eur J Med Chem, 2011)
Activity calls are given as the source filed them. No cut-off for these calls is given here.

What was measured:
[1] = Neurotoxicity in ip dosed albino Carworth Farms No.1 mouse assessed as motor impairment after 0.5 hrs by rotarod test; format: toxicity, organism-based; conditions: Carworth Farms No.1 (albino), in vivo
How it was run: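 Rotorod test in mice (18–25 g) dosed i.p. with compound suspended in 0.5% methylcellulose in water. Tested 30 min after dosing. Impairment was scored as inability to keep equilibrium on a 6 r.p.m. rod. TD50 came from groups of ≥8 mice at the time of peak effect, with 95% confidence intervals by probit analysis (Finney method).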

Mus musculus [2] = assay: Anticonvulsant activity in albino Carworth Farms No.1 mouse assessed as protection against subcutaneous metrazol-induced seizure at 300 mg/kg, ip after 4 hrs; format: functional, organism-based; parameters: dose 300 mg/kg
How it was run: (§1)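 Mouse scMET test. Compound given i.p. (30, 100 or 300 mg/kg) in 0.5% methylcellulose. Pentylenetetrazole 85 mg/kg (CD97) given s.c. at 0.5 or 4 h, then mice observed for 30 min. Protection is absence of clonic spasms; scored as protected/tested.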

Mus musculus [3] = assay: Anticonvulsant activity in albino Carworth Farms No.1 mouse assessed as protection against maximal electroshock-induced seizure at 30 mg/kg, ip after 0.5 hrs; format: functional, organism-based; parameters: dose 30 mg/kg
How it was run: (§2)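 Mouse MES test with compound given i.p. (30, 100 or 300 mg/kg) in 0.5% methylcellulose; tested at 0.5 and 4 h. Corneal stimulus of 50 mA at 60 Hz for 0.2 s, electrodes primed with 0.5% butacaine in 0.9% NaCl. Protection is abolition of hindlimb tonic extension; scored as protected/tested.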

Mus musculus [4] = assay: Anticonvulsant activity in ip dosed albino Carworth Farms No.1 mouse assessed as protection against electric-current for 3 secs-induced seizure after 0.25 hrs by 6Hz minimal clonic seizure test; format: functional; conditions: albino Carworth Farms No.1, ip
Mus musculus [5] = assay: Anticonvulsant activity in albino Carworth Farms No.1 mouse assessed as protection against subcutaneous metrazol-induced seizure at 100 mg/kg, ip after 0.5 hrs; format: functional, organism-based; parameters: dose 100 mg/kg; how it was run: as §1
Mus musculus [6] = assay: Neurotoxicity in albino Carworth Farms No.1 mouse assessed as motor impairment at 100 mg/kg, ip after 1 hr by rotarod test; format: toxicity, organism-based; parameters: dose 100 mg/kg, route intraperitoneal; conditions: in vivo
How it was run: (§3)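 Rotorod neurotoxicity in mice (18–25 g) following i.p. dosing of a suspension in 0.5% methylcellulose in water, tested at intervals between 0.25 and 4 h. Impairment was scored as failure to keep equilibrium on a 6 r.p.m. rod, reported as number impaired/number tested.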

Mus musculus [7] = assay: Anticonvulsant activity in albino Carworth Farms No.1 mouse assessed as protection against subcutaneous metrazol-induced seizure at 30 mg/kg, ip after 4 hrs; format: functional, organism-based; parameters: dose 30 mg/kg; how it was run: as §1
Mus musculus [8] = assay: Neurotoxicity in albino Carworth Farms No.1 mouse assessed as motor impairment at 300 mg/kg, ip after 0.5 hrs by rotarod test; format: toxicity, organism-based; parameters: dose 300 mg/kg, route intraperitoneal; conditions: in vivo
How it was run: (§4)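 Rotorod neurotoxicity in mice at 6 r.p.m. Compound given i.p. (30, 100, 300 mg/kg) in 0.5% methylcellulose; tested at 30 min and 4 h. Impairment is inability to keep equilibrium on the rod for a given time; scored as impaired/tested.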

Mus musculus [9] = assay: Anticonvulsant activity in albino Carworth Farms No.1 mouse assessed as protection against maximal electroshock-induced seizure at 100 mg/kg, ip after 4 hrs; format: functional, organism-based; parameters: dose 100 mg/kg; how it was run: as §2
Mus musculus [10] = assay: Anticonvulsant activity in albino Carworth Farms No.1 mouse assessed as protection against electric-current for 3 secs-induced seizure at 100 mg/kg, ip after 0.25 hrs by 6Hz minimal clonic seizure test; format: functional, organism-based; parameters: dose 100 mg/kg
How it was run: (§5)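 6 Hz psychomotor seizure test in mice. Compound given i.p. as a suspension in 0.5% methylcellulose. Corneal stimulation at 32 mA, 0.2-ms monopolar rectangular pulses at 6 Hz for 3 s, from a constant-current device. Tests run 0.25–4 h after dosing. A mouse counted as protected if it resumed normal exploratory behaviour within 10 s; scored as protected/tested.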

Mus musculus [11] = assay: Neurotoxicity in albino Carworth Farms No.1 mouse assessed as motor impairment at 300 mg/kg, ip after 4 hrs by rotarod test; format: toxicity, organism-based; parameters: dose 300 mg/kg, route intraperitoneal; conditions: in vivo; how it was run: as §4
Mus musculus [12] = assay: Anticonvulsant activity in albino Carworth Farms No.1 mouse assessed as protection against electric-current for 3 secs-induced seizure at 100 mg/kg, ip after 4 hrs by 6Hz minimal clonic seizure test; format: functional, organism-based; parameters: dose 100 mg/kg; how it was run: as §5
Mus musculus [13] = assay: Anticonvulsant activity in albino Carworth Farms No.1 mouse assessed as protection against maximal electroshock-induced seizure at 30 mg/kg, ip after 4 hrs; format: functional, organism-based; parameters: dose 30 mg/kg; how it was run: as §2
Mus musculus [14] = assay: Neurotoxicity in albino Carworth Farms No.1 mouse assessed as motor impairment at 100 mg/kg, ip after 2 hrs by rotarod test; format: toxicity, organism-based; parameters: dose 100 mg/kg, route intraperitoneal; conditions: in vivo; how it was run: as §3
Mus musculus [15] = assay: Neurotoxicity in albino Carworth Farms No.1 mouse assessed as motor impairment at 30 mg/kg, ip after 4 hrs by rotarod test; format: toxicity, organism-based; parameters: dose 30 mg/kg, route intraperitoneal; conditions: in vivo; how it was run: as §4
Mus musculus [16] = assay: Anticonvulsant activity in albino Carworth Farms No.1 mouse assessed as protection against maximal electroshock-induced seizure at 300 mg/kg, ip after 0.5 hrs; format: functional, organism-based; parameters: dose 300 mg/kg; how it was run: as §2
Mus musculus [17] = assay: Anticonvulsant activity in albino Carworth Farms No.1 mouse assessed as protection against subcutaneous metrazol-induced seizure at 30 mg/kg, ip after 0.5 hrs; format: functional, organism-based; parameters: dose 30 mg/kg; how it was run: as §1
Mus musculus [18] = assay: Anticonvulsant activity in albino Carworth Farms No.1 mouse assessed as protection against subcutaneous metrazol-induced seizure at 100 mg/kg, ip after 4 hrs; format: functional, organism-based; parameters: dose 100 mg/kg; how it was run: as §1
Mus musculus [19] = assay: Anticonvulsant activity in ip dosed albino Carworth Farms No.1 mouse assessed as time needs to show peak effect for electric-current for 3 secs-induced seizure after 0.25 hrs by 6Hz minimal clonic seizure test; format: functional
Mus musculus [20] = assay: Neurotoxicity in albino Carworth Farms No.1 mouse assessed as motor impairment at 30 mg/kg, ip after 0.5 hrs by rotarod test; format: toxicity, organism-based; parameters: dose 30 mg/kg, route intraperitoneal; conditions: in vivo; how it was run: as §4
Mus musculus [21] = assay: Anticonvulsant activity in albino Carworth Farms No.1 mouse assessed as protection against subcutaneous metrazol-induced seizure at 300 mg/kg, ip after 0.5 hrs; format: functional, organism-based; parameters: dose 300 mg/kg; how it was run: as §1
Mus musculus [22] = assay: Neurotoxicity in albino Carworth Farms No.1 mouse assessed as motor impairment at 100 mg/kg, ip after 4 hrs by rotarod test; format: toxicity, organism-based; parameters: dose 100 mg/kg, route intraperitoneal; conditions: in vivo; how it was run: as §4
Mus musculus [23] = assay: Neurotoxicity in albino Carworth Farms No.1 mouse assessed as motor impairment at 100 mg/kg, ip after 0.25 hrs by rotarod test; format: toxicity, organism-based; parameters: dose 100 mg/kg, route intraperitoneal; conditions: in vivo; how it was run: as §3
Mus musculus [24] = assay: Anticonvulsant activity in albino Carworth Farms No.1 mouse assessed as protection against maximal electroshock-induced seizure at 100 mg/kg, ip after 0.5 hrs; format: functional, organism-based; parameters: dose 100 mg/kg; how it was run: as §2
Mus musculus [25] = assay: Anticonvulsant activity in albino Carworth Farms No.1 mouse assessed as protection against electric-current for 3 secs-induced seizure at 100 mg/kg, ip after 2 hrs by 6Hz minimal clonic seizure test; format: functional, organism-based; parameters: dose 100 mg/kg; how it was run: as §5
Mus musculus [26] = assay: Anticonvulsant activity in albino Carworth Farms No.1 mouse assessed as protection against maximal electroshock-induced seizure at 300 mg/kg, ip after 4 hrs; format: functional, organism-based; parameters: dose 300 mg/kg; how it was run: as §2
Mus musculus [27] = assay: Neurotoxicity in albino Carworth Farms No.1 mouse assessed as motor impairment at 100 mg/kg, ip after 0.5 hrs by rotarod test; format: toxicity, organism-based; parameters: dose 100 mg/kg, route intraperitoneal; conditions: in vivo; how it was run: as §4
Mus musculus [28] = assay: Anticonvulsant activity in ip dosed albino Carworth Farms No.1 mouse assessed as time needs to show peak effect for protection against maximal electroshock-induced seizure; format: functional
Rattus norvegicus [29] = assay: Anticonvulsant activity in po dosed albino Sprague-Dawley rat assessed as protection against subcutaneous metrazol-induced seizure after 0.25 hrs; format: functional
How it was run: (§6)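 Rats dosed orally, compound in 0.5% methylcellulose. MES at 150 mA, 60 Hz, 0.2 s; scMET with pentylenetetrazole 70 mg/kg s.c. plus 30 min observation; rotorod for toxicity.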

Mus musculus [30] = assay: Anticonvulsant activity in ip dosed albino Carworth Farms No.1 mouse assessed as protection against subcutaneous metrazol-induced seizure after 0.25 hrs; format: functional; conditions: albino Carworth Farms No.1, 0.25 h
How it was run: (§7)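 Mouse quantification at the time of peak effect, compound given i.p. in 0.5% methylcellulose. Groups of at least eight mice received varied doses until at least two points fell between 100 and 0% response. ED50 (MES, scMET) and TD50 (rotorod) with 95% CI by probit analysis (Finney). PI = TD50/ED50 MES.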

Rattus norvegicus [31] = assay: Anticonvulsant activity in po dosed albino Sprague-Dawley rat assessed as time needs to show peak effect for protection against maximal electroshock-induced seizure after 0.25 hrs; format: functional; how it was run: as §6
Rattus norvegicus [32] = species on record: Rattus norvegicus; assay: Protective index, ratio of TD50 for albino Sprague-Dawley rat to ED50 for albino Sprague-Dawley rat by maximal electroshock-induced seizure test; format: functional
[33] = Neurotoxicity in po dosed albino Sprague-Dawley rat assessed as motor impairment after 0.25 hrs by rotarod test; format: toxicity, organism-based; conditions: in vivo; how it was run: as §6
Mus musculus [34] = assay: Anticonvulsant activity in ip dosed albino Carworth Farms No.1 mouse assessed as protection against maximal electroshock-induced seizure after 0.25 hrs; format: functional; conditions: albino Carworth Farms No.1, ip; how it was run: as §7
Rattus norvegicus [35] = assay: Anticonvulsant activity in po dosed albino Sprague-Dawley rat assessed as protection against maximal electroshock-induced seizure after 0.25 hrs; format: functional; how it was run: as §6
Mus musculus [36] = species on record: Mus musculus; assay: Protective index, ratio of TD50 for albino Carworth Farms No.1 mouse to ED50 for albino Carworth Farms No.1 mouse by maximal electroshock-induced seizure test; format: functional
How it was run: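 Mouse quantification at the time of peak effect, compound given i.p. in 0.5% methylcellulose. Groups of at least eight mice received varied doses until at least two points fell between 100 and 0% response. PI = TD50/ED50 MES.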

Structure (SMILES): CCOC(=O)CN1C(=O)[C@H](c2ccccc2)N2CCC[C@H]2C1=O
- TD50 at 0.5 h [1]: 178 mg/kg
- Activity (Mus musculus [2]): inactive
- Activity (Mus musculus [3]): inactive
- ED50 (Mus musculus [4]): 55.6 mg/kg
- Activity (Mus musculus [5]): inactive
- Activity (Mus musculus [6]): Non-toxic
- Activity (Mus musculus [7]): inactive
- Activity (Mus musculus [8]): Toxic
- Activity (Mus musculus [9]): inactive
- Activity (Mus musculus [10]): Active
- Activity (Mus musculus [11]): Non-toxic
- Activity (Mus musculus [12]): inactive
- Activity (Mus musculus [13]): inactive
- Activity (Mus musculus [14]): Non-toxic
- Activity (Mus musculus [15]): Non-toxic
- Activity (Mus musculus [16]): Active
- Activity (Mus musculus [17]): inactive
- Activity (Mus musculus [18]): inactive
- Time (Mus musculus [19]): 0.25 h
- Activity (Mus musculus [20]): Non-toxic
- Activity (Mus musculus [21]): inactive
- Activity (Mus musculus [22]): Non-toxic
- Activity (Mus musculus [23]): Non-toxic
- Activity (Mus musculus [24]): Active
- Activity (Mus musculus [25]): inactive
- Activity (Mus musculus [26]): Active
- Activity (Mus musculus [27]): Non-toxic

Structure (SMILES): O=C1NC(=O)C(c2ccccc2)(c2ccccc2)N1 [PHENYTOIN]
- Time (Mus musculus [28]): 1 h
- ED50 (Rattus norvegicus [29]): > 500 mg/kg
- ED50 (Mus musculus [30]): > 50 mg/kg
- Time (Rattus norvegicus [31]): 4 h
- Ratio TD50/ED50 (Rattus norvegicus [32]): >36.6
- TD50 at 0.25 h [33]: > 1000 mg/kg
- ED50 (Mus musculus [34]): 5.64 mg/kg
- ED50 (Rattus norvegicus [35]): 28.1 mg/kg
- Ratio TD50/ED50 (Mus musculus [36]): 7.3
